Measured values published in PMC5034689 (Molecular Metabolism, 2016).

Tests used:
[1] = Plasma protein binding, equilibrium dialysis, summary over species; format: in vitro ADME; conditions: human, mouse, rat
How it was run: (§1)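 Binding was measured by rapid equilibrium dialysis in triplicate, starting at 1 μM drug in the plasma chamber against PBS. Plates were shaken 6 h at 37 °C. Samples were matrix-matched to 1:1 plasma:PBS and quantified by LC-MS/MS. Fraction bound = ([plasma] − [PBS])/[plasma].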

[2] = Plasma protein binding, equilibrium dialysis, human; format: in vitro ADME
How it was run: as §1

71 unrelated kinases = conditions: cited from earlier work
IP3-3K = conditions: PC12 cells, enhances neurite outgrowth; cited from earlier work
Recombinant human IP6K1 = Recombinant human IP6K1 (Homo sapiens, UniProt Q92551); assay: IP6K1 activity assay in vitro, SDS-PAGE assay; format: biochemical; conditions: TNP 1 μM
How it was run: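 Recombinant human IP6K1 (100 ng, purified from E. coli) was incubated in 20 mM Tris pH 7.4 with 5 mM MgCl2, 5 nmol IP6, 1 mM ATP and 1 mM DTT. DMSO or 1 μM test compound was added. IP6 conversion to 5-IP7 was resolved and read by SDS-PAGE.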

[3] = Hepatic microsomal stability, human; format: in vitro ADME; conditions: liver microsomes, pH 7.4
How it was run: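 Test compound (1 μM) was incubated with liver microsomes (1 mg/ml) and 1 mM NADPH in 100 mM potassium phosphate, pH 7.4. Aliquots were taken at 0, 5, 10, 20, 40 and 60 min and analysed by LC-MS/MS. Loss of parent was expressed as half-life.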

PP-IP5K = conditions: cited from earlier work
CYP1A2 = molecular target: T1, CYP1A2 (Homo sapiens, UniProt P05177); assay: CYP450 inhibition in human hepatic microsomes, CYP1A2; format: in vitro ADME; conditions: liver microsomes
T1 sequence (P05177 1-516): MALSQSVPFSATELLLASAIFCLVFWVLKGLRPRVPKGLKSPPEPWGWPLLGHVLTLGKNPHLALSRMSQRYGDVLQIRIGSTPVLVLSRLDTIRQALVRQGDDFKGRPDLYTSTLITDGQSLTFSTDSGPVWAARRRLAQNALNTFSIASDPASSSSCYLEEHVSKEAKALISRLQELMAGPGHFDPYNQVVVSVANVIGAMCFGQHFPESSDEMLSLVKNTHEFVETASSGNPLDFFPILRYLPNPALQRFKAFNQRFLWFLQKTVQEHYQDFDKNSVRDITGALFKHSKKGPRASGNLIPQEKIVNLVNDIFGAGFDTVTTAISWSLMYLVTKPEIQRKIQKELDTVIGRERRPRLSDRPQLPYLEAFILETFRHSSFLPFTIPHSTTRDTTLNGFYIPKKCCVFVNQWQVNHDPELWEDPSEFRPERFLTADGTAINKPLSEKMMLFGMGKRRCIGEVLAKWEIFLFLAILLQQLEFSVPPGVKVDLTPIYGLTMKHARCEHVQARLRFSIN

DIO mice [4] = assay: Short-term TNP treatment of DIO mice; format: in vivo, C57BL6 mice; conditions: 20 mg/kg BW daily
How it was run: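 Mice fed HFD for 8 weeks received daily 20 mg/kg test compound with continued HFD (vehicle n = 6, treated n = 8). Food intake was measured after 7 days. GTT (glucose 2 g/kg i.p.) and ITT (insulin 0.75 U/kg i.p.) were done on days 12 and 17 after a 5 h fast. Tissues were taken on day 18. Akt S473 was immunoblotted from RIPA lysates, with densitometry n = 3.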

chow-fed male mice = assay: Long-term TNP treatment on fertility of chow-fed male mice; format: in vivo; conditions: 10 mg/kg BW daily for 15 weeks, chow-fed WT
How it was run: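 Six-week-old chow-fed male mice were injected daily with 10 mg/kg test compound for 4 weeks. They were then used for breeding while injections continued another 11 weeks (15 weeks total). Each male took part in 4 rounds of harem breeding, the last after 14 weeks of treatment.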

3T3L1 adipocytes = assay: Glycerol assay for lipolysis in adipocytes; format: cell-based; conditions: TNP 1 μM, isoproterenol 10 μM
How it was run: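 3T3-L1 preadipocytes were differentiated for 7 days. Adipocytes were pretreated 4 h with DMSO or 1 μM test compound in DMEM with 0.5% fatty-acid-free BSA. Medium was then replaced, with or without isoproterenol (10 μM), and compound was kept on throughout. Glycerol released into the medium was measured with a commercial kit.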

DIO WT mice = assay: Long-term TNP for reversal of DIO in WT mice; format: in vivo
How it was run: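 Inbred IP6K1-KO mice (seventh generation) and WT littermates, n = 4/group, received HFD for 8 weeks, then daily injections (10 mg/kg) with continued HFD for 10 weeks. GTT was done at week 5: 5 h fast, glucose 2 g/kg i.p., tail-vein glucometer readings including time 0. After 10 weeks, fat, lean and fluid masses were measured by LF-NMR, and mice were sacrificed after a 5 h fast.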

DIO mice [5] = assay: Long-term TNP treatment of DIO mice at thermoneutral temperature; format: in vivo
How it was run: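 Following the initial phase, vehicle or test compound was injected for another 8 weeks, n = 6/group. Body weight was recorded weekly. ITT was done at week 4: 5 h fast, human insulin 0.75 U/kg i.p., tail-vein glucometer. At 8 weeks, mice were sacrificed after a 5 h fast. Cardiac-puncture serum was assayed for cholesterol and HDL by a metabolic core.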

CYP3A4 = CYP3A4 (Homo sapiens, UniProt P08684); assay: CYP450 inhibition in human hepatic microsomes, CYP3A4; format: in vitro ADME; conditions: liver microsomes, probe midazolam (hydroxylation to 1′-hydroxymidazolam)
CYP2C9 = CYP2C9 (Homo sapiens, UniProt P11712); assay: CYP450 inhibition in human hepatic microsomes, CYP2C9; format: in vitro ADME; conditions: liver microsomes, probe tolbutamide (hydroxylation to hydroxytolbutamide)
CYP2D6 = CYP2D6 (Homo sapiens, UniProt P10635); assay: CYP450 inhibition in human hepatic microsomes, CYP2D6; format: in vitro ADME; conditions: liver microsomes, probe bufuralol (hydroxylation to 4′-hydroxybufuralol)
[6] = 10 mg/kg BW daily, 10 weeks, WT
[7] = 10 mg/kg BW daily, 10 weeks, WT, vs vehicle
[8] = after 5 weeks of TNP treatment, WT

Chain of CYP3A4 (P08684 whole entry): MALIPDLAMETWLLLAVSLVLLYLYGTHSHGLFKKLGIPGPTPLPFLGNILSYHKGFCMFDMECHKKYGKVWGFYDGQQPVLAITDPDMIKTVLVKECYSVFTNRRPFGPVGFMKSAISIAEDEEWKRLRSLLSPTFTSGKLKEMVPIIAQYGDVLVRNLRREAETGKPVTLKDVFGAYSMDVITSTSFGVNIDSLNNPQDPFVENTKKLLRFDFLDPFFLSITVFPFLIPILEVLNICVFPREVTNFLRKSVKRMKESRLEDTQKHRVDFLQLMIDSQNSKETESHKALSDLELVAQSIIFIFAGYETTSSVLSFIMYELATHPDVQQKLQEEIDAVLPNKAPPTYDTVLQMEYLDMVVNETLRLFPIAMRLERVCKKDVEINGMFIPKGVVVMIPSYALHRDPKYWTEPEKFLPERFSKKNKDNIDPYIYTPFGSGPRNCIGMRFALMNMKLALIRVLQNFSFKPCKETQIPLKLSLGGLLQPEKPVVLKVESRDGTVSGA
Chain of CYP2C9 (P11712 whole entry): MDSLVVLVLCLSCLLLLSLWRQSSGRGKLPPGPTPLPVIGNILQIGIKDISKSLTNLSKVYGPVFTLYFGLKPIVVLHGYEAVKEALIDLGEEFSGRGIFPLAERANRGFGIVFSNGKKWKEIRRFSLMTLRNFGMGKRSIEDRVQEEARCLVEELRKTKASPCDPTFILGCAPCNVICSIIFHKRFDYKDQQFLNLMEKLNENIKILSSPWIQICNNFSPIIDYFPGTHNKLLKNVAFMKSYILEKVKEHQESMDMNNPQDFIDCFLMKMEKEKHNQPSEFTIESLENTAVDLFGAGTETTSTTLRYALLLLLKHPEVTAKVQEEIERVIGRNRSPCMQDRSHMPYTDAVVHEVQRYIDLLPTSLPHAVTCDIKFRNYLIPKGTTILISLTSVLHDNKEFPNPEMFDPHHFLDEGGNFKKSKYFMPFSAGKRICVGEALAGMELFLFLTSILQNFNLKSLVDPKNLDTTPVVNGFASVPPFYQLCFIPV
Chain of CYP2D6 (P10635 whole entry): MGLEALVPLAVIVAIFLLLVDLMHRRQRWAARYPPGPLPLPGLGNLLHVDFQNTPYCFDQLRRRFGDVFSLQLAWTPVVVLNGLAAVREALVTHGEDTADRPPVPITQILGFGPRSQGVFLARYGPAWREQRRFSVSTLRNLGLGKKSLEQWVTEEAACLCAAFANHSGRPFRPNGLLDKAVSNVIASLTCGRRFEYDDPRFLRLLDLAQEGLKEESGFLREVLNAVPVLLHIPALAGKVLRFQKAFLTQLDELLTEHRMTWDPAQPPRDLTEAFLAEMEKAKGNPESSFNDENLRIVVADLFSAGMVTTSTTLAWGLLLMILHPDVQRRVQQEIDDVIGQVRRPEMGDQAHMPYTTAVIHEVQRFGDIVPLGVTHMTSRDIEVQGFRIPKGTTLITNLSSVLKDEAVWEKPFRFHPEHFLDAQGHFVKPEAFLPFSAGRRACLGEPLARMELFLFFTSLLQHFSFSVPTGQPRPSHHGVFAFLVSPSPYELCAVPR
Chain of Recombinant human IP6K1 (Q92551 whole entry): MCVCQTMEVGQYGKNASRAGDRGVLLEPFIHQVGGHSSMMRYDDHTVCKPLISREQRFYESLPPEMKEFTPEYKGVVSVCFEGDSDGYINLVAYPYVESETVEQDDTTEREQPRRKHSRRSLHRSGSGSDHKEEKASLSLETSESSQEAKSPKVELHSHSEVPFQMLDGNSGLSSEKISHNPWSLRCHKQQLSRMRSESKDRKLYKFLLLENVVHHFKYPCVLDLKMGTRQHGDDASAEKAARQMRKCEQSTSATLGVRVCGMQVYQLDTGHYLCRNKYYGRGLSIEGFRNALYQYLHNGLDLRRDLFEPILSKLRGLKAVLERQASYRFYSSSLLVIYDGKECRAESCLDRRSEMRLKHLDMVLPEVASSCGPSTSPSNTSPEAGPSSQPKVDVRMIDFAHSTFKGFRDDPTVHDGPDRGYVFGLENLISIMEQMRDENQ

## O=[N+]([O-])c1ccc(CNc2nc(NCc3cccc(C(F)(F)F)c3)nc3[nH]cnc23)cc1 [TNP, N6-(4-nitrobenzyl)-N2-(3-(trifluoromethyl)benzyl)-9H-purine-2,6-diamine]
[1]
  fraction unbound at 6 h, 1 μM: 0.07 to 0.1
[2]
  fraction unbound at 6 h, 1 μM: 0.083
71 unrelated kinases
  Effect on 71 unrelated kinases: does not influence
IP3-3K
  Concentrations at which TNP inhibits IP3-3K: 20 to 40 µM
Recombinant human IP6K1
  IP6K1 activity: inhibits IP6K1 activity
[3]
  half-life at 1 μM: 32 min
PP-IP5K
  Effect on the 1-IP7 generating enzyme PP-IP5K: does not influence
CYP1A2
  inhibition at 10 μM: 86%
DIO mice [4]; 12th day
  Glucose disposal following glucose injection (GTT): efficient glucose disposal
DIO mice [4]; 17th day
  Glucose disposal following insulin injection (ITT): disposes glucose more efficiently
DIO mice [4]; 18 days
  Fatty liver (histology): ameliorates fatty liver
  Serum glycerol levels: does not alter
  Serum insulin level: not significantly altered
  Serum levels of cholesterol or triglycerides: not altered
DIO mice [4]; 18 days, DIO mice, QNMR
  Reduction of fat mass by treatment: ~3 g
DIO mice [4]; 18 days, densitometry
  Akt S473 phosphorylation in the IWAT depot, enhancement vs vehicle: 4 fold
DIO mice [4]; 18 days, vs vehicle
  Serum levels of AST and ALT: less
  UCP1 mRNA expression in the IWAT: higher
  Weight of the EWAT depot: significantly less
DIO mice [4]; after 7 days
  Daily energy intake: does not influence daily energy intake
chow-fed male mice
  Sterility of males: do not display sterility
3T3L1 adipocytes
  Basal or isoproterenol induced lipolysis (glycerol release): does not influence
DIO WT mice; 10 mg/kg BW daily, 10 weeks, DIO mice
  Testis morphology: unaltered
DIO WT mice; 10 mg/kg BW daily, 10 weeks, HFD-fed WT
  Serum insulin level: reduces serum insulin level
DIO WT mice; [6]
  Serum cholesterol level: reduces serum cholesterol level
  UCP1 expression: enhances UCP1 expression
DIO WT mice; [7]
  Liver weight: substantially less
  Total fat mass (QNMR): significantly less
DIO WT mice; 10 mg/kg BW daily, 10 weeks, vs vehicle
  Histological morphology and weight of heart and kidney: similar
DIO WT mice; 10 mg/kg BW daily, after 10-week of treatment, WT
  Reduction in body weight vs vehicle: ~10 g
DIO WT mice; 10 mg/kg BW daily, after 10 weeks of injection, DIO WT
  Body weight: 36.9 g
DIO WT mice; [8]
  Fasting blood glucose: reduces fasting blood glucose
  Glucose disposal (GTT): enhances glucose disposal
DIO WT mice; long-term TNP treatment, WT and IP6K1-KO mice, stereological analysis
  CA1 neuronal density: did not significantly alter
DIO mice [5]; 30 °C, after 4-weeks of TNP injection
  Glucose disposal following exogenous insulin treatment (ITT): significantly improved
DIO mice [5]; 30 °C, after 8-weeks of injection
  Average decrease in body weight: ~0.7 g
DIO mice [5]; thermoneutral temperature
  Serum levels of total cholesterol and HDL: unaltered at thermoneutral temperature
CYP3A4
  inhibition at 10 μM: 98%
CYP2C9
  inhibition at 10 μM: 92%
CYP2D6
  inhibition at 10 μM: 76%
